# Most compounds without a hit are left out; they make up all but 1.6% or so of the library.
# MBD2 DNA inh – inhibitors of human MBD2 binding to methylated oligonucleotide. Q9UBB5. TR-FRET. inhibition, % at 4.4 µM. 370,000 tested, 0.31% active. AID 686964; in the data active = inhibition above about 13%
# Target sequence (Q9UBB5 whole entry, looked up): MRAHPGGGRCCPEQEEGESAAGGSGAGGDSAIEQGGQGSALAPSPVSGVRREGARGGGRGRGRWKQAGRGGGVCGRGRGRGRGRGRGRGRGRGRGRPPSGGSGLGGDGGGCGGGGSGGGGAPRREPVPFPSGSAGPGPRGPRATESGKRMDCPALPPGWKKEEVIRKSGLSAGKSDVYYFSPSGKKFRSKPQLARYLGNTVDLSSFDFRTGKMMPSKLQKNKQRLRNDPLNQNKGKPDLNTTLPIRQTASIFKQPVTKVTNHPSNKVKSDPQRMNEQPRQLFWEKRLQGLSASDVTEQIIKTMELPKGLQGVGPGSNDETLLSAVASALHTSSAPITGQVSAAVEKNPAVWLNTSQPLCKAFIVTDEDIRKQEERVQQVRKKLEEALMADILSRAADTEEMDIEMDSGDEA
# UHRF1 MBD2 ctr – UHRF1 methyl-DNA binding inhibition; UHRF1 binding to methylated oligo, TR-FRET; inhibition, % at 4.4 µM; 370,000 tested, 0.75% active; in the data active = inhibition above about 21%;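 note: UHRF1 SRA domain binding a hemimethylated CpG hairpin DNA probe; 0% = median of test compound wells and 100% = reference inhibitor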
# TDP2 absorb – TDP2 (human) inhibition, absorbance primary screen. O95551. recombinant TDP2, T5PNP hydrolysis, p-nitrophenol absorbance 415 nm. inhibition, % at 12.8 µM. 370,000 tested, 0.34% active. AID 720702;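 active = inhibition above the mean of all tested compounds plus 3 SD, set per campaign, cut at about 25% in these data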;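 note: 0% = DMSO with enzyme and 100% = buffer with substrate but no TDP2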
#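 Evaluation: % inhibition relative to enzyme-containing and enzyme-free wells. Material: recombinant human TDP2. Benchmarks: enzyme-free and DMSO wells. Timing: enzyme reaction with compound for 2 h at 37 °C. Compound dosing: 12.8 µM only. Measured by: p-Nitrophenol epi absorbance. Reagent: T5PNP substrate at 5 mM, a TopII-DNA adduct mimic. Replication: single well per compound.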
# LEDGF integ inh – blocks HIV-1 LEDGF/p75-dependent DNA integration; TR-FRET IN-LEDGF/p75 DNA integration, Eu/Cy5; inhibition, % at 3.7 µM; 370,000 tested, 0.64% active; AID 743269;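 active = inhibition above the screen-wide mean plus 3 SD, cut at about 13% in these data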;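 note: signal is the Cy5 over europium emission ratio at 671 and 618 nm; 0% = plate median of compound wells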
# IN multimer up – activates HIV-1 integrase multimerization in LEDGF counter-screen | activation, % at 7.7 µM | shares compounds with LEDGF integ inh | AID 1053131 | 2,000 tested, 17% active | TR-FRET HIV-1 integrase multimerization, biochemical; in the data active = activation above about 8.9%
# TRFRET interf – counter-screen for LEDGF/p75 integration inhibitors: TR-FRET optical interference. 2,000 tested, under 10 active. shares compounds with LEDGF integ inh. inhibition, % at 7.7 µM. TR-FRET optical interference counterscreen, HIV-1 IN multimerization;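 active = inhibition above the mean over all tested compounds plus 3 SD, which no compound reached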;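 note: 0% = integrase with antibodies and DMSO and 100% = antibodies without integrase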
# LEDGF integ conf – LEDGF/p75-dependent HIV-1 integration inhibition, confirmation | shares compounds with LEDGF integ inh | inhibition, % at 3.7 µM | TR-FRET LEDGF/p75-dependent HIV-1 integration, biochemical | 2,000 tested, 36% active | AID 1053136; in the data active = inhibition above about 14%
# Active calls of the source: *; . = not tested or not shown.
SMILES,MBD2 DNA inh,UHRF1 MBD2 ctr,TDP2 absorb,LEDGF integ inh,IN multimer up,TRFRET interf,LEDGF integ conf
CC(C)CN=Cc1c(O)c([N+](=O)[O-])cc2oc3c(c12)CCCC3,-14,-13,8,49*,0,1,66*
Cc1cc2c(s1)Nc1ccccc1N=C2N1CCN(C)CC1,-5,-2,-3,-3,.,.,.
Cc1[nH]n(-c2ccccc2)c(=O)c1C(c1ccccc1C(=O)O)c1c(C)[nH]n(-c2ccccc2)c1=O,2,-1,2,-2,.,.,.
Cc1ccc(S(=O)(=O)Nc2cc(C(C(=O)OC(C)C)C(=O)C(F)(F)F)c(O)c3ccccc23)c(C)c1 (stereo not given),2,-5,10,14*,1,-4,-1
CC(=C1N=C(c2ccccc2)OC1=O)c1cccs1,1,4,3,19*,0,0,-2
COc1ccccc1N1CCN(C(=O)COc2cccc3ccccc23)CC1,1,-2,-8,1,.,.,.
O=C(CN(C(=O)c1csnn1)c1ccccc1)NCCc1ccccc1,3,0,5,1,.,.,.
CC(C)(C)[C@H]1C=C(C(=O)NCc2nc3ccccc3[nH]2)O[C@@H](OCc2ccc(CO)cc2)C1,-4,-4,1,1,.,.,.
O=C1NC(=Nc2ccccc2)S/C1=C\C=C\c1ccco1,4,13,5,34*,16*,-57,58*
COc1cc(Cn2c(N)c(C#N)c3nc4ccccc4nc32)cc(OC)c1,-2,-1,-12,5,.,.,.
COc1ccc(-c2cnc3c(NC=O)cc(-c4ccoc4)cn23)cc1OC,-6,-6,-16,28*,-1,3,5
O=C(CSc1nnc(-c2ccc(Cl)cc2)n1Cc1ccco1)Nc1ccc(S(=O)(=O)Nc2nccs2)cc1,-2,2,-2,19*,6,-21,5
CCCC(=O)Nc1ccc(C(=O)NCC(=O)OCC)cc1,-2,3,-3,1,.,.,.
O=C(OC1CC2CC1[C@H]1CCCCN1C2=O)N1CCC(c2ccccc2)CC1 (stereo not given in full),1,4,3,23*,0,0,1
O=C(CN(C(=O)c1csnn1)c1ccc2c(c1)OCCO2)NCc1ccccc1,-1,-1,6,26*,-2,9,-2
O=C1C(NS(=O)(=O)c2ccc(Br)cc2)=C(N2CCCCC2)C(=O)c2ccccc21,-8,-7,-8,-5,.,.,.
COc1cccc(C2=NCCc3cc4c(cc32)OCO4)c1OC,-2,1,-19,8,.,.,.
CC(C)(C)OC(=O)C[C@H]1C/C=C\C[C@H](CC(=O)NCCO)C(=O)NCCOC1=O,2,-1,-8,0,.,.,.
O=C(C(=Cc1ccccc1)CN1CCCCC1)c1ccccc1,-1,3,1,19*,1,-4,2
CC(=O)Nc1ccc(Oc2cnccn2)cc1,1,-2,7,29*,-3,17,3
Cc1ccc(S(=O)(=O)/N=C(/Nc2cccc(O)c2)c2ccccc2)cc1,1,-2,0,37*,2,-10,2
S=c1[nH]nc(-c2ccncc2)n1/N=C/C=C/c1ccco1,0,14,7,18*,5,-26,33*
COc1ccc(/C=C/C(=O)OCC(=O)Nc2cccc(C(C)=O)c2)cc1,6,5,1,1,.,.,.
COC(=O)CCCC1=CC2=CC(=O)C(C)(OC(=O)c3cccs3)C(=O)C2=CN1Cc1ccco1 (stereo not given),-1,13,-1,25*,2,-6,18*
O=C1CCC(=O)N1c1ccc(NCCc2cccc(F)c2)c([N+](=O)[O-])c1,0,0,-13,2,.,.,.
SMILES,MBD2 DNA inh,UHRF1 MBD2 ctr,TDP2 absorb,LEDGF integ inh,IN multimer up,TRFRET interf,LEDGF integ conf
COc1ccc(C(=O)NCC(=O)Nc2ccc(-c3ccccc3)cc2)cc1,-2,-1,8,18*,11*,-56,-2
Cn1c2ccccc2c2cc(/C=N/NC(=O)c3cc(O)cc(O)c3)ccc21,7,4,-6,4,.,.,.
COc1ccc(S(=O)(=O)N2CCOCC2)cc1NC(=O)c1cccc(-n2cccc2)c1,-2,7,14,8,.,.,.
Cc1cc2c(c(=O)n1Cc1ccccn1)C(C(C)C)C(C#N)=C(N)O2 (stereo not given),3,12,10,17*,0,1,-7
Cc1cccc(N2C(=O)CS/C2=N\NC(=O)c2ccc(Br)cc2)c1C,3,3,0,16*,-2,8,-1
O=C(CSc1nc2ccccc2o1)N/N=C/c1ccc(O)c(O)c1,-3,4,-20,17*,62*,-221,73*
Nc1nc(-c2ccco2)c(-c2ccco2)s1,2,8,3,30*,8.9*,-45,19*
O=C1C=C(NCc2ccco2)CCC1,-2,-2,0,-1,.,.,.
Oc1cccc(/C=N/N=C/c2cccc(O)c2O)c1O,2,2,0,27*,7,-24,73*
CC(C)CC(=O)Nc1ccc(C(=O)NNC(=O)C(c2ccccc2)c2ccccc2)cc1,-3,10,-14,8,.,.,.
C[C@@H]1CCCCO[C@@H](CN(C)C(=O)Nc2ccccc2)[C@@H](C)CN([C@H](C)CO)C(=O)c2cc(NC(=O)NC3CCCCC3)ccc2O1,4,0,-3,0,.,.,.
O=C(/C=C/c1ccco1)Nc1nc(-c2ccccn2)cs1,3,4,-3,16*,3,-14,16*
COC(=O)c1[nH]c(C)c(/C(O)=C2\C(=O)C(=O)N(CCCN3CCOCC3)C2c2ccccn2)c1C (stereo not given),6,16,13,3,.,.,.
Cc1cccc(NC(=S)N(CCN(C)C)C(C)c2ccccn2)c1 (stereo not given),4,2,4,92*,-2,11,-5
Cc1oc(CC(C)C)cc1C(=O)Nc1ccc(C(=O)O)cc1,2,2,-9,16*,1,-5,-7
OCCN(CCO)c1ncnc2c1sc1nc(N3CCOCC3)c3c(c12)CCCC3,8,6,-2,-1,.,.,.
Cc1ccc(C(C)C)c(OCC(=O)NS(=O)(=O)c2ccc(Cl)cc2)c1,-5,1,-11,3,.,.,.
Cc1sc2ncnc(SCC(=O)N3CCCC3=O)c2c1C,-2,-2,10,61*,1,-7,0
N#CC1=C(N)Oc2cc(O)c(C=Nc3ccccc3)cc2C1c1ccccc1 (stereo not given),2,-1,0,20*,3,-15,19*
